Screening data as filed in PubChem BioAssay.
An excerpt weighted towards active compounds, which were near 1.5% of everything screened.
APJ ag: activates the human apelin receptor APJ; CHO-K1 APJ PathHunter beta-arrestin, luminescence; 0% DMSO wells, 100% apelin; activation, % at 20 µM; hit rate 0.11% among 330,000; AID 2520;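 active = activation more than six SD over the plate average, tested at 20 µM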;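 also: 0% = DMSO alone and 100% = apelin-13 at 10 nM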
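Material: engineered CHO-K1 APJ arrestin reporter cells; amount: 1000 CHO-K1 reporter cells seeded per well; incubation: compound stimulation 90 min at 25 °C, detection 60 min; signal: luminescent beta-gal fragment complementation, chemiluminescent substrate; read-out basis: APJ agonist activity; controls: DMSO-only wells as negative, 10 nM Apelin-13 as positive control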
EBI2 antag: blocks human EBI2 receptor beta-arrestin signaling; hit rate 0.81% among 360,000; EBI2 beta-arrestin recruitment, luminescence, 7a,25-OHC stimulated; AID 651636; inhibition, % at 5 µM; in the data active = inhibition above about 38%;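 also: enzyme fragment complementation signal reports receptor beta-arrestin coupling in cells; 0% = agonist plus DMSO wells and 100% = wells without agonist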
APJ antag: APJ receptor antagonism; CHO-K1 APJ beta-arrestin complementation, luminescence; inhibition, % at 20 µM; hit rate 0.32% among 330,000;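 active = inhibition above about 40% at 20 µM, limit read from the data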;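 also: cells challenged with 10 nM apelin-13 agonist together with compound; plate controls were apelin-13 plus DMSO wells for no effect and DMSO wells lacking apelin-13 for full effect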
CXCR6 inh: blocks human CXCR6 beta-arrestin recruitment | O00574 | CHO-K1 PathHunter CXCR6 beta-arrestin, luminescence | hit rate 0.36% among 360,000 | AID 602244 | inhibition, % at 20 µM; in the data active = inhibition above about 34%, passing the limit was not always enough;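 also: antagonist mode with CXCL16 agonist at 10 nM final; 0% = 10 nM CXCL16 with DMSO and 100% = unstimulated wells without agonist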
Target sequence (O00574 whole entry, looked up): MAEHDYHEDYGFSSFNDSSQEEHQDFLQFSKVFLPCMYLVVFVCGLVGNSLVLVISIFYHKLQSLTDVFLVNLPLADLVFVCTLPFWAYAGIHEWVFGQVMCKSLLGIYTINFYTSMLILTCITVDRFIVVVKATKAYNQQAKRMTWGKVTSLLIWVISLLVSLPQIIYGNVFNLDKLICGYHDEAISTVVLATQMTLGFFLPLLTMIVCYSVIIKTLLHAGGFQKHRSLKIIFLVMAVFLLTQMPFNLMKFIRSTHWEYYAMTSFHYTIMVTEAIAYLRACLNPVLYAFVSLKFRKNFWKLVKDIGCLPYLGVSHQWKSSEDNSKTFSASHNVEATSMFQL
CCR6 antagonist: antagonists of human CCR6 receptor; P51684; CHO-K1 CCR6 PathHunter beta-arrestin, luminescence, CCL20-stimulated; inhibition, % at 20 µM; hit rate 0.49% among 340,000;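 active = compounds whose inhibition of the agonist-driven luminescence signal at 20 µM reaches about 50%, limit read from the data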;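 also: cells stimulated with CCL20 at 14 nM final; plate controls were DMSO with CCL20 for no effect and DMSO without agonist for full effect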
EBI2 antag conf: EBI2 (human) antagonism, single concentration confirmation. shares compounds with EBI2 antag. EBI2 beta-arrestin luminescence, 7a,25-OHC antagonism. inhibition, % at 5 µM. hit rate 29% among 2,400. AID 651997;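 active = inhibition of at least 50%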
EBI2 agonist: activates EBI2, counter-screen for EBI2 antagonists | AID 652000 | activation, % at 5 µM | EBI2-expressing cells, agonist mode, luminescence, 60 min; 0% vehicle, 100% 7α,25-dihydroxycholesterol control | 2,400 tested, under 10 active | shares compounds with EBI2 antag;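 active = activation of at least 50%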
bGal cs: beta-galactosidase inhibition counter-screen; shares compounds with EBI2 antag; inhibition, % at 5 µM; purified beta-galactosidase, luminescent Galacton Star, 15 min; hit rate 1% among 2,400;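 active = replicate-average signal at least 3 plate SD below neutral wells, shown as high inhibition, flagging enzyme-inhibiting false positives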;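 also: 0% = DMSO wells with enzyme and 100% = wells lacking enzyme; higher means stronger loss of beta-gal luminescence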
An asterisk follows results filed as active.

Results for O=C(c1ccccc1)C(CN1CCCC1)c1ccccc1 (centres undefined) ?
EBI2 antag: -55.4; CXCR6 inh: 6.7; CCR6 antagonist: 8.4

Results for Cc1ccc(OCC(=O)N2CCN(Cc3ccc([N+](=O)[O-])cc3)CC2)cc1 ?
APJ ag: -1.1; EBI2 antag: 93.9*; APJ antag: 2.2; CXCR6 inh: -12.6; CCR6 antagonist: 4.1; EBI2 antag conf: 70.8*; EBI2 agonist: 1.2; bGal cs: 11.1

Results for O=C(COc1ccccc1)N1CCN(CCN2C(=O)c3cccc4cccc(c34)C2=O)CC1 ?
APJ ag: 1.6; EBI2 antag: 49.9*; APJ antag: -16.6; CXCR6 inh: 0.6; CCR6 antagonist: 8.2; EBI2 antag conf: 16.4; EBI2 agonist: 0.8; bGal cs: 4.0

What do the screens show for `O=C(COc1ccc2ccccc2c1)N1CCN(Cc2c[nH]c3ccccc23)CC1`?
APJ ag: -4.2; EBI2 antag: 83.2*; APJ antag: -12.5; CXCR6 inh: -24.6; CCR6 antagonist: 5.6; EBI2 antag conf: 52.6*; EBI2 agonist: 0.6; bGal cs: 8.2

How did CC(C)CCNC(=O)c1c(N)n(Cc2ccc3c(c2)OCO3)c2nc3ccccc3nc12 do in these assays?
APJ ag: -4.2; EBI2 antag: 47.7*; APJ antag: 1.5; CXCR6 inh: 1.3; CCR6 antagonist: -30.3; EBI2 antag conf: 23.3; EBI2 agonist: -0.4; bGal cs: -9.4

What do the screens show for `Cc1ccc(O)c(C(=O)c2cc(C(=O)NCc3ccccc3)c(=O)n(Cc3ccccc3)c2)c1`?
APJ ag: -5.5; EBI2 antag: 42.2*; APJ antag: 5.9; CXCR6 inh: 11.7; CCR6 antagonist: -1.9; EBI2 antag conf: 15.9; EBI2 agonist: 0.1; bGal cs: 2.8

How did CC1CCC(N2CCN(C(=O)COc3ccccc3)CC2)CC1 (centres undefined) do in these assays?
APJ ag: 1.3; EBI2 antag: 31.7; APJ antag: -19.7; CXCR6 inh: 8.7; CCR6 antagonist: 0.1

How did CCCNC(=O)c1c(N)n(Cc2ccc3c(c2)OCO3)c2nc3ccccc3nc12 do in these assays?
APJ ag: -2.5; EBI2 antag: 45.2*; APJ antag: 20.1; CXCR6 inh: -1.4; CCR6 antagonist: -11.8; EBI2 antag conf: 36.2; EBI2 agonist: 0.4; bGal cs: 2.4

How did Cc1ccc(OCC(=O)N2CCN(Cc3cccnc3)CC2)cc1 do in these assays?
APJ ag: -0.9; EBI2 antag: 52.7*; APJ antag: 4.0; CXCR6 inh: -10.7; CCR6 antagonist: -5.2; EBI2 antag conf: 13.2; EBI2 agonist: -0.7; bGal cs: -8.0

How did CCOC(=O)c1cccc(C2=C(CNC(=O)c3nccs3)[C@H]3CC[C@@H](C2)N3Cc2ccccc2)c1 do in these assays?
EBI2 antag: 12.3; CXCR6 inh: 8.2

What do the screens show for `CCC(C)N1CCN(C(=O)COc2ccc3ccccc3c2)CC1` (centres undefined)?
APJ ag: -0.2; EBI2 antag: 90.6*; APJ antag: 26.0; CXCR6 inh: 1.9; CCR6 antagonist: 8.2; EBI2 antag conf: 73.9*; EBI2 agonist: 0.7; bGal cs: 4.6

What do the screens show for `CCOC(=O)CNC(=O)N1Cc2cc(-c3cccc(F)c3)ccc2-n2nncc2C1`?
EBI2 antag: -8.4; CXCR6 inh: 8.9

What do the screens show for `O=C(COc1ccc(Cl)cc1)N1CCN(C2CCCC2)CC1`?
APJ ag: -1.1; EBI2 antag: 88.6*; APJ antag: 13.2; CXCR6 inh: 4.7; CCR6 antagonist: 2.8; EBI2 antag conf: 67.1*; EBI2 agonist: -0.8; bGal cs: -13.4

How did CN1CC(C(=O)c2ccc(Cl)cc2)C(c2ccccc2F)C1 (centres undefined) do in these assays?
APJ ag: -3.5; EBI2 antag: 7.8; APJ antag: 7.1; CXCR6 inh: 7.5; CCR6 antagonist: 13.1
